{"source": "ChEMBL document CHEMBL4513216", "about": "“Probing the Open Global Health Chemical Diversity Library for Multistage-Active Starting Points for Next-Generation Antimalarials” (ACS Infect Dis, 2020)", "experiment": "Toxicity liver stage against HepG2, at 10uM", "assay_type": "cell-based", "parameters": "test concentration 10 uM, cell line HepG2-A16-CD81EGFP", "conditions": "human, HepG2-A16-CD81EGFP cells; read-out: INHIBITION", "in_short": "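Uninfected HepG2-A16-CD81EGFP cells, 3 × 10^3 per well, 1536-well, plated on prespotted compound at 10 μM final, parasite-free screening media added to match infected plates; puromycin 10 μM positive, DMSO 0.5% negative; run in parallel with 48 h PbLuc assay at 37 °C, 5% CO2; viability by CellTiter-Glo luminescence, normalized to controls.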", "data": [{"smiles": "COc1cccc(CN2CCC(Cc3cnc(CN(C)C)cn3)CC2)c1", "values": [{"measurement": "cytotoxicity at 10 µM", "value": -2.82, "unit": "%"}]}, {"smiles": "COc1ccc(C2=CCN(C(=O)CN(C)Cc3ccoc3)CC2)cc1", "values": [{"measurement": "cytotoxicity at 10 µM", "value": -4.87, "unit": "%"}]}, {"smiles": "Cc1ccccc1CNC(=O)c1ccccc1-n1cc(CN)cn1", "values": [{"measurement": "cytotoxicity at 10 µM", "value": -21, "unit": "%"}]}, {"smiles": "C[C@@H](NC(=O)c1cnccn1)c1c(-c2ccc(Cl)cc2)noc1C(=O)O", "values": [{"measurement": "cytotoxicity at 10 µM", "value": 4.26, "unit": "%"}]}, {"smiles": "CCCc1nnc(C(=O)N(C)Cc2cnc3ccccn23)o1", "values": [{"measurement": "cytotoxicity at 10 µM", "value": -3.41, "unit": "%"}]}, {"smiles": "Cn1cccc1C(=O)N1CCC2(CCCN2c2ncccn2)CC1", "values": [{"measurement": "cytotoxicity at 10 µM", "value": 6.07, "unit": "%"}]}, {"smiles": "N#Cc1ccc(OC2CCN(CC(=O)NCC(F)(F)F)CC2)cc1", "values": [{"measurement": "cytotoxicity at 10 µM", "value": 11.9, "unit": "%"}]}, {"smiles": "CC(=O)N1CCC(NC(C)c2cnn(-c3ccc(F)cc3F)c2C)CC1", "note": "(centres undefined)", "values": [{"measurement": "cytotoxicity at 10 µM", "value": -6.4, "unit": "%"}]}, {"smiles": "Cc1cnc(-c2nc(C3CCN(Cc4ccccc4Cl)CC3)no2)cn1", "values": [{"measurement": "cytotoxicity at 10 µM", "value": -5.85, "unit": "%"}]}, {"smiles": "NC(=O)CN(Cc1ccc(Br)cc1)C(=O)c1cccnc1", "values": [{"measurement": "cytotoxicity at 10 µM", "value": 9.49, "unit": "%"}]}, {"smiles": "CN(C)C(=O)COC[C@]12COC[C@H]1CN(Cc1ccccc1)C2", "values": [{"measurement": "cytotoxicity at 10 µM", "value": -5.78, "unit": "%"}]}, {"smiles": "OCc1cccc(CNCc2cccc3c2OCCO3)c1", "values": [{"measurement": "cytotoxicity at 10 µM", "value": 4.25, "unit": "%"}]}, {"smiles": "O=C(N[C@H]1CN[C@H]2CCCO[C@H]21)c1ccno1", "values": [{"measurement": "cytotoxicity at 10 µM", "value": -6.92, "unit": "%"}]}, {"smiles": "O=C(NCCn1nc(C2CCNC2)c2cccnc21)c1ccccn1", "note": "(centres undefined)", "values": [{"measurement": "cytotoxicity at 10 µM", "value": -25.7, "unit": "%"}]}, {"smiles": "COc1ccc(CN2CCc3ncnc(C4CC4)c3CC2)cc1", "values": [{"measurement": "cytotoxicity at 10 µM", "value": -148, "unit": "%"}]}, {"smiles": "CC(C)N1CCN(c2ccc3ccc(C(=O)NC4CCCC4)cn23)CC1", "values": [{"measurement": "cytotoxicity at 10 µM", "value": 1.26, "unit": "%"}]}, {"smiles": "CN(C)C(=O)CN1C[C@H]2CC[C@@H](C1)N(C(=O)Cc1ccccc1Cl)C2", "values": [{"measurement": "cytotoxicity at 10 µM", "value": -11.2, "unit": "%"}]}, {"smiles": "COc1ccc(CN(C)[C@@H]2CN(C(=O)c3cncs3)C[C@H]2O)cc1", "values": [{"measurement": "cytotoxicity at 10 µM", "value": -12.4, "unit": "%"}]}, {"smiles": "CN(Cc1ccccc1)CC(O)Cn1cnc2sccc2c1=O", "note": "(centres undefined)", "values": [{"measurement": "cytotoxicity at 10 µM", "value": -6.54, "unit": "%"}]}, {"smiles": "CC(C)Cc1cc(CNC(=O)C2CCCN(Cc3ccco3)C2)no1", "note": "(centres undefined)", "values": [{"measurement": "cytotoxicity at 10 µM", "value": 3.11, "unit": "%"}]}, {"smiles": "CCn1c(CN2CCC(O)(c3ccc4c(c3)OCO4)CC2)cnc1SC", "values": [{"measurement": "cytotoxicity at 10 µM", "value": 6.96, "unit": "%"}]}, {"smiles": "CC(c1ccccn1)N(C)Cc1ccc(-n2ccnc2)cc1", "note": "(centres undefined)", "values": [{"measurement": "cytotoxicity at 10 µM", "value": -0.452, "unit": "%"}]}, {"smiles": "CN(CC1CC1)C(=O)CN(Cc1cccc(O)c1)C1CCC(O)CC1", "note": "(centres undefined)", "values": [{"measurement": "cytotoxicity at 10 µM", "value": -1.21, "unit": "%"}]}, {"smiles": "CN(C)S(=O)(=O)N1CCCC(C)(c2ncc(C(N)=O)s2)C1", "note": "(centres undefined)", "values": [{"measurement": "cytotoxicity at 10 µM", "value": -2.36, "unit": "%"}]}, {"smiles": "Cc1cc(C)cc(C(=O)NCCS(=O)(=O)N2CCSCC2)c1", "values": [{"measurement": "cytotoxicity at 10 µM", "value": -12.5, "unit": "%"}]}, {"smiles": "Cc1nccn1-c1cccc(C2CCCN(C3CCCC3)C2)n1", "note": "(centres undefined)", "values": [{"measurement": "cytotoxicity at 10 µM", "value": -12.7, "unit": "%"}]}, {"smiles": "COCC1CN(c2ccc(Cl)cc2C#N)CCO1", "note": "(centres undefined)", "values": [{"measurement": "cytotoxicity at 10 µM", "value": 11.1, "unit": "%"}]}, {"smiles": "C=Cn1ncc(CN2C[C@@H]3CCCN3C[C@H]2CCSC)c1C", "values": [{"measurement": "cytotoxicity at 10 µM", "value": -4.12, "unit": "%"}]}, {"smiles": "Cc1ccsc1-c1nccn1C1CC(=O)N(C(C)C)C1", "note": "(centres undefined)", "values": [{"measurement": "cytotoxicity at 10 µM", "value": -9.73, "unit": "%"}]}, {"smiles": "CN(Cc1ccccc1F)C(=O)CS(=O)(=O)Cc1ccc(Cl)c(Cl)c1", "values": [{"measurement": "cytotoxicity at 10 µM", "value": 3.2, "unit": "%"}]}, {"smiles": "O=C(CO[C@@H]1CC[C@H]2[C@H]1OCCN2Cc1ccccn1)N1CCCC1", "values": [{"measurement": "cytotoxicity at 10 µM", "value": -3.98, "unit": "%"}]}, {"smiles": "CS(=O)(=O)Cc1nc(CN2CCc3ccccc3CC2)cs1", "values": [{"measurement": "cytotoxicity at 10 µM", "value": -7.73, "unit": "%"}]}, {"smiles": "COc1ccc(OC)c(C(C(=O)O)N2CCSCC2)c1", "note": "(centres undefined)", "values": [{"measurement": "cytotoxicity at 10 µM", "value": -1.02, "unit": "%"}]}, {"smiles": "COC(=O)[C@H](CC(C)C)NC(=O)c1snnc1-c1ccc(OC)cc1", "values": [{"measurement": "cytotoxicity at 10 µM", "value": 10.1, "unit": "%"}]}, {"smiles": "O=C(Cc1cccs1)NCc1ccnc(C2CCCOC2)n1", "note": "(centres undefined)", "values": [{"measurement": "cytotoxicity at 10 µM", "value": 1.2, "unit": "%"}]}, {"smiles": "CC(C)C(=O)Nc1cccc(OCC(=O)NCc2ccccc2F)c1", "values": [{"measurement": "cytotoxicity at 10 µM", "value": -6.19, "unit": "%"}]}, {"smiles": "COc1ccccc1C(=O)N1CCCC1c1nncn1CC(C)C", "note": "(centres undefined)", "values": [{"measurement": "cytotoxicity at 10 µM", "value": -2.96, "unit": "%"}]}, {"smiles": "Cn1c(C2CCCN2C(=O)c2cn(CCN)nn2)nc2ccccc21", "note": "(centres undefined)", "values": [{"measurement": "cytotoxicity at 10 µM", "value": 3.76, "unit": "%"}]}, {"smiles": "CCCN1CCC(Nc2nc(CC)ns2)CC1", "values": [{"measurement": "cytotoxicity at 10 µM", "value": -2.59, "unit": "%"}]}, {"smiles": "Fc1cccnc1O[C@@H]1CN(Cc2ccccn2)[C@@H]2CCCO[C@@H]21", "values": [{"measurement": "cytotoxicity at 10 µM", "value": 1.71, "unit": "%"}]}, {"smiles": "Cc1ncsc1CCN(C)C(=O)c1c(O)cccc1O", "values": [{"measurement": "cytotoxicity at 10 µM", "value": 0.417, "unit": "%"}]}, {"smiles": "Cc1ccc(C(=O)N2CCN3C[C@H](Oc4cccc(F)c4)C[C@H]3C2)cn1", "values": [{"measurement": "cytotoxicity at 10 µM", "value": 11.2, "unit": "%"}]}, {"smiles": "O=C(Cc1ccc2c(c1)OCCO2)N1CCCC(n2cccn2)C1", "note": "(centres undefined)", "values": [{"measurement": "cytotoxicity at 10 µM", "value": 7, "unit": "%"}]}, {"smiles": "O=C(CN1CCCC(c2ccn[nH]2)C1)Nc1nc2c(s1)CCCC2", "note": "(centres undefined)", "values": [{"measurement": "cytotoxicity at 10 µM", "value": -43.3, "unit": "%"}]}]}
